Source: PubChem (The Scripps Research Institute Molecular Screening Center)
CHRM4 agonist: human M4 muscarinic receptor agonists, primary screen, CHO-K1 cells, Fluo-8 calcium fluorescence | activation, % at 3 µM | CHO-K1 hM4/Gqi5; vehicle 0%, full acetylcholine response 100% | actives 0.14% (n = 360,000) | Muscarinic acetylcholine receptor M4 (Homo sapiens), P08173 | AID 624127, 2012;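 active = activation above the run mean over all test wells plus 3 SD, cut at about 32% in these data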;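 also: peak over basal fluorescence ratio per well then scaled between controls; 0% = DMSO wells and 100% = acetylcholine at EC100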
CHRM5 PAM: human M5 muscarinic receptor positive allosteric modulators, primary screen, CHO-K1 cells, Fluo-8 calcium fluorescence; actives 0.3% (n = 360,000); activation, % at 3 µM; CHO-K1 hM5, ACh EC20 PAM; 0% = ACh EC20, 100% = ACh EC100; AID 624038, 2012;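 active = activation above the run cutoff, the mean activation of all test compounds plus 3 SD, cut at about 18% in these data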
Target sequence (P08912 whole entry, looked up): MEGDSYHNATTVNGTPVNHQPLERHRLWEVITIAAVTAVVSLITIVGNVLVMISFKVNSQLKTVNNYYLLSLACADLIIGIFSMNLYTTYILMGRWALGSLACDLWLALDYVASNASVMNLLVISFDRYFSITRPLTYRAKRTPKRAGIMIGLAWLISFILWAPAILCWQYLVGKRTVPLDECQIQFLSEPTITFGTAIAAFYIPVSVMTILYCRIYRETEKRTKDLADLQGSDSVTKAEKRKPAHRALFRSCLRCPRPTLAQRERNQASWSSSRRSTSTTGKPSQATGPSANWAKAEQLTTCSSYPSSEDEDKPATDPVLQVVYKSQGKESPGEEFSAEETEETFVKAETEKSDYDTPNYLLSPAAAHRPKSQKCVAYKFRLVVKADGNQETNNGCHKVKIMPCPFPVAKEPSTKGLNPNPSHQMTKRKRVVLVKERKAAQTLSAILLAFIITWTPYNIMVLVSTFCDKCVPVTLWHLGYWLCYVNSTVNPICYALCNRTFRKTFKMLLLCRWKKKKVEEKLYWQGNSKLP
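System: CHO-K1 cell line with stable human muscarinic M5 receptor expression | Also added: EC20 acetylcholine as agonist stimulus | Compound: One concentration, 3 µM final (nominal) | Timing: Fluo-8 loading 80 min at 37 °C plus 30 min room temperature | Measured by: Fluo-8 calcium dye fluorescence, kinetic read | Read-out basis: % activation, ACh-normalized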
M4 antag: human M4 muscarinic receptor antagonists, primary screen, CHO cells, Fluo-8 calcium fluorescence. Muscarinic acetylcholine receptor M4 (Homo sapiens), P08173. CHO-hM4 cells, ACh EC80. inhibition, % at 3 µM. actives 0.73% (n = 360,000). AID 624125, 2012;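 active = inhibition above its plate's cutoff, the mean inhibition of sample wells plus 3 SD, cut at about 27% in these data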;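 also: 0% = acetylcholine EC80 with DMSO and 100% = DMSO without agonist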
M5 ag: human M5 muscarinic receptor agonists, primary screen, CHO-K1 cells, Fluo-8 calcium fluorescence | actives 0.19% (n = 360,000) | activation, % at 3 µM | CHO-K1 hM5 cells; 0% DMSO wells, 100% maximal acetylcholine response | Muscarinic acetylcholine receptor M5 (Homo sapiens), P08912;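 active = activation above the run's mean over test compounds plus 3 SD, cut at about 23% in these data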;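 also: signal is peak over basal fluorescence ratio across the kinetic read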
M4 PAM: human M4 muscarinic receptor positive allosteric modulators, primary screen, CHO-K1 cells, Fluo-8 calcium fluorescence; Muscarinic acetylcholine receptor M4 (Homo sapiens), P08173; CHO-K1 hM4/Gqi5, ACh EC20; 0% = ACh EC20, 100% = maximal ACh; activation, % at 3 µM; actives 0.4% (n = 360,000); AID 624126, 2012;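 active = activation above its plate's cutoff, the mean activation of sample wells plus 3 SD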
CHRM5 antagonist: human M5 muscarinic receptor antagonists, primary screen, CHO cells, Fluo-8 calcium fluorescence | CHO-hM5 cells, ACh EC80 | inhibition, % at 3 µM | actives 0.59% (n = 360,000) | AID 624040, 2012;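 active = inhibition above a per-plate cutoff, the mean of that plate's test compounds plus 3 SD, cut at about 27% in these data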;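 also: 0% = acetylcholine EC80 with DMSO and 100% = DMSO without agonist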
The depositor's hits bear a star. Hits are enriched below; roughly 1.9% of the tested compounds scored in any of these assays.

SMILES | CHRM4 agonist | CHRM5 PAM | M4 antag | M5 ag | M4 PAM | CHRM5 antagonist
C[C@H](CO)N1C[C@H](C)[C@H](CN(C)S(=O)(=O)c2cccs2)Oc2ccc(NC(=O)Nc3ccc4c(c3)OCO4)cc2CC1=O | 1 | -2 | 41* | -2 | -16 | 12
CCOC(=O)C(=CNc1nc(-c2ccc3ccccc3c2)cs1)C(=O)OCC | 7 | -11 | 2 | 0 | -5 | 5
CCc1nc2ccc(C(=O)N3CCN(C(=O)c4ccco4)CC3)cn2c1N(C)Cc1nccn1C | 0 | 0 | -1 | -1 | -2 | 11
CCOc1ccccc1NC(=O)C(OC(=O)c1ccc(O)cc1)c1ccccc1 (stereo not drawn) | 4 | -13 | 7 | -1 | -6 | 29*
c1cnc2ccc(-n3ccnc3)cc2c1 | 0 | 3 | -5 | 1 | -4 | 0
CCC(C)[C@H](NC(=O)N1CC(=O)Nc2ccccc21)C(=O)N1CCC[C@H]1C(=O)O (stereo partly drawn) | -2 | -2 | 101* | 2 | -18 | 7
COc1ccc(-c2csc(C(C)(NC(C)=O)c3ccccc3)n2)cn1 (stereo not drawn) | 1 | 0 | -25 | -1 | 11 | 1
O[Si](CCCN1CCCCC1)(c1ccc(F)cc1)C1CCCCC1 (stereo not drawn) | 5 | -18 | 90* | 1 | -19 | 74*
COc1ccc(-c2sc3ccccc3c2-c2ccc(OCCN(C)C)cc2)cc1 | 4 | -13 | 36* | -6 | 0 | 12
COC(=O)[C@H](CCSC)NC(=O)NCCC1=CCCCC1 | 1 | -21 | 9 | -1 | 0 | 35*
CC1c2cc3c(cc2CCN1C(=O)c1cccc(Cl)c1)OCCCO3 (stereo not drawn) | 2 | -3 | -6 | -5 | -5 | 1
NC(=O)c1nsc(C(=O)N(c2cccc(F)c2)C(C(=O)NC2CCCC2)c2ccc(O)cc2)c1N (stereo not drawn) | 1 | 5 | 9 | 1 | -7 | -4
CCCCOc1ccc(S(=O)(=O)NC(=O)C2(C)CCN2C(=O)c2c(C)noc2C)cc1 (stereo not drawn) | 1 | 1 | -3 | 0 | 19* | -4
Cc1c(Cl)sn(-c2ccc(Cl)cc2)c1=O | 4 | -8 | 38* | 0 | -4 | 11
COC(=O)/C(=C\C(=O)c1ccccc1)Nc1ccc(OC)cc1 | 1 | 27* | -1 | 3 | 0 | 30*
Cn1nc(C(=O)OCC(=O)c2ccc(Cl)cc2)c2ccccc2c1=O | 3 | 5 | -6 | 0 | 16* | 4
CCOC(=O)c1sc(NC(=O)Nc2cccc(Cl)c2)cc1C | 17 | -18 | 38* | 7 | -24 | 37*
O=C(COc1ccc([N+](=O)[O-])cc1)NNC(=O)Nc1cccc(F)c1 | 1 | -11 | 7 | 0 | -6 | 29*
O=C(CN1CCCCCC1)NN(Cc1ccccc1)c1ccccc1 | 0 | -26 | 29* | -19 | -49 | 12
O=c1[nH]c(C2CCN(S(=O)(=O)c3ccc(F)cc3)CC2)nc2c1nnn2Cc1ccc2c(c1)OCCO2 | -1 | -3 | 81* | -7 | -12 | 0
Cc1ccc(NN2C(=O)C=C(c3ccccc3)C2=O)cc1 | 5 | 9 | 35* | 15 | -16 | 14
O=C(NNC(=O)c1ccccc1C(=O)O)c1ccc(S(=O)(=O)N2CCCCC2)cc1 | 1 | 3 | -5 | -4 | 0 | 4
COc1cc(/C=C/C(=O)OCC(=O)c2ccc(OC(F)F)cc2)ccc1O | 12 | -10 | 1 | 27* | -3 | 4
COc1ccc(NS(=O)(=O)c2cccc(C(=O)N/N=C/c3cn(-c4ccccc4)nc3-c3ccccc3)c2)cc1 | 1 | -3 | 51* | -2 | -20 | 11
Fc1ccc(NC(=S)NC2CC3CCCC(C2)N3Cc2cccs2)cc1 (stereo not drawn) | 3 | -14 | 8 | -6 | -6 | 32*
SMILES | CHRM4 agonist | CHRM5 PAM | M4 antag | M5 ag | M4 PAM | CHRM5 antagonist
CCOC(=O)c1ccc(-c2ccc3c(c2)CCC3)nc1C | 0 | 2 | -20 | -4 | 11 | 1
c1ccc(CNc2nc(NCCc3ccncc3)c3sccc3n2)cc1 | 155* | -20 | 100* | 96* | -16 | 99*
CCOC(=O)CCN1C(=O)c2ccccc2Sc2ncccc21 | 1 | -2 | -11 | -2 | -1 | 1
C[C@H](CO)N1C[C@H](C)[C@@H](CN(C)C(=O)c2cccnc2)Oc2ncc(Br)cc2C1=O | 1 | 1 | -3 | -1 | 0 | 0
CC(=O)c1cccc(NC(=O)/C(=C\c2cccnc2)NC(=O)c2ccccc2)c1 | 0 | -3 | 29* | 0 | -12 | 13
Clc1ccc(-c2nc3ccc(Br)cn3c2Cc2cccc(Cl)c2)cc1 | -1 | 0 | -2 | -4 | -7 | -1
Cc1cccc(N(C)S(=O)(=O)c2cc3c(cc2C)n(C)c(=O)c(=O)n3C)c1 | 4 | -4 | -1 | -2 | -7 | 6
COCC1CCN(C(=O)c2ccc3oc(C(C)C)nc3c2)C1 (stereo not drawn) | 0 | -1 | 4 | 2 | -2 | 0
O=C(NC(c1cccnc1)C(F)(F)F)c1cc(COc2ccc3c(c2)CCCC3)on1 (stereo not drawn) | 10 | -10 | 20 | 5 | -5 | 29*
O=C(CSc1nc2ccc(NC(=O)CSc3nnnn3Cc3ccccc3)cc2s1)Nc1ccccc1 | 2 | -6 | 10 | 2 | -3 | 3
CCCCNC(=O)C(NC(=O)c1ccc(-c2ccccc2)cc1)C(=O)c1ccccc1 (stereo not drawn) | 2 | 2 | -6 | 0 | 3 | 1
CC(=O)N1CCN(C(=O)CCc2nc3ccccc3c(=O)[nH]2)CC1 | 0 | 6 | -8 | -4 | 11 | -18
CCNC(=O)C1(C)CCN(C(=O)c2cccc(OC(C)=O)c2C)C1 (stereo not drawn) | 1 | -2 | -5 | 0 | 1 | 6
CC(C(=O)NCC1(c2ccccc2)CCCC1)N1CCOCC1 (stereo not drawn) | 0 | 1 | 23 | -2 | -14 | 1
COc1ccc(NC(=O)COc2ccc(N(C)S(=O)(=O)c3ccc(Cl)cc3)cc2)cc1OC | 20 | -34 | 12 | 7 | -9 | 29*
Cc1cccc(NC(=O)CSc2nccn2Cc2ccco2)c1C | 1 | 20* | 2 | -2 | 19* | -37
CCOC(=O)Cn1c(=N)n(CCOc2ccc(OC)cc2)c2ccccc21 | 2 | 5 | 7 | -5 | 4 | 1
CCCOc1ccc(/C=C/C(=O)OCC(=O)N(C)c2c(N)n(Cc3ccccc3)c(=O)[nH]c2=O)cc1OCC | 2 | 0 | 0 | 3 | 1 | 5
